From ChEMBL document CHEMBL4402611, “Phenyl(thio)phosphon(amid)ate Benzenesulfonamides as Potent and Selective Inhibitors of Human Carbonic Anhydrases II and VII Counteract Allodynia in a Mouse Model of Oxaliplatin-Induced Neuropathy” (J Med Chem, 2020) come the findings set out here.

In series [1] the target is Carbonic anhydrase 1 (Homo sapiens, UniProt P00915). Put plainly: Inhibition of human recombinant carbonic anhydrase 1 preincubated with enzyme for 1 hr prior to testing by phenol red-based stopped-flow CO2 hydration assay.
Carbonic anhydrase 1, sequence (P00915 whole entry): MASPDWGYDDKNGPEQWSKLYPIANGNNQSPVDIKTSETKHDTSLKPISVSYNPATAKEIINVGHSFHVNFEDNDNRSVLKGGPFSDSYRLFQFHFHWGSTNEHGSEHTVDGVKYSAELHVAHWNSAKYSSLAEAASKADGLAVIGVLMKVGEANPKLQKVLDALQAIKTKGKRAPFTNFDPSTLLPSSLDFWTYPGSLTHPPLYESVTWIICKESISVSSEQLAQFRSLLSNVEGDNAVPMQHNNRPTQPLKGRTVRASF
Series [2] deals with Carbonic anhydrase 5A, mitochondrial (Homo sapiens, UniProt P35218). The experiment in a line: Inhibition of human recombinant carbonic anhydrase 5A preincubated with enzyme for 1 hr prior to testing by phenol red-based stopped-flow CO2 hydration assay.
Carbonic anhydrase 5A, mitochondrial, sequence (P35218 whole entry): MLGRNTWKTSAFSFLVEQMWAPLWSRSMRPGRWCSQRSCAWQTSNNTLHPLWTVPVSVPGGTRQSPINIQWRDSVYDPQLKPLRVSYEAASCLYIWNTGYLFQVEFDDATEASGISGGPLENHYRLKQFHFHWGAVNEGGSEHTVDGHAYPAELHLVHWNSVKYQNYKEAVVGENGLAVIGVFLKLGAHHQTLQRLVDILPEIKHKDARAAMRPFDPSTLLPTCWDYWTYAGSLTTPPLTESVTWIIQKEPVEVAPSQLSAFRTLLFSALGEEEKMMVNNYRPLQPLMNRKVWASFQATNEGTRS
The target of series [3] is Carbonic anhydrase 7 (Homo sapiens, UniProt P43166). Put plainly: Inhibition of human recombinant carbonic anhydrase 7 preincubated with enzyme for 1 hr prior to testing by phenol red-based stopped-flow CO2 hydration assay.
Carbonic anhydrase 7, sequence (P43166 whole entry): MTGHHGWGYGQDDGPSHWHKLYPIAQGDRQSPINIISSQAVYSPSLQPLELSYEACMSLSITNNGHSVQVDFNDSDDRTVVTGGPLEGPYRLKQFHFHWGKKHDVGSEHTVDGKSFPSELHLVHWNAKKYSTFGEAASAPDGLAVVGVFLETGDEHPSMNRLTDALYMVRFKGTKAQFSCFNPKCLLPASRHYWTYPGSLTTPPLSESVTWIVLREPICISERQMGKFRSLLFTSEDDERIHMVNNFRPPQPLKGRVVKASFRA
Series [4] deals with Carbonic anhydrase 12 (Homo sapiens, UniProt O43570). The experiment in a line: Inhibition of human recombinant carbonic anhydrase 12 preincubated with enzyme for 1 hr prior to testing by phenol red-based stopped-flow CO2 hydration assay.
Carbonic anhydrase 12, sequence (O43570 whole entry): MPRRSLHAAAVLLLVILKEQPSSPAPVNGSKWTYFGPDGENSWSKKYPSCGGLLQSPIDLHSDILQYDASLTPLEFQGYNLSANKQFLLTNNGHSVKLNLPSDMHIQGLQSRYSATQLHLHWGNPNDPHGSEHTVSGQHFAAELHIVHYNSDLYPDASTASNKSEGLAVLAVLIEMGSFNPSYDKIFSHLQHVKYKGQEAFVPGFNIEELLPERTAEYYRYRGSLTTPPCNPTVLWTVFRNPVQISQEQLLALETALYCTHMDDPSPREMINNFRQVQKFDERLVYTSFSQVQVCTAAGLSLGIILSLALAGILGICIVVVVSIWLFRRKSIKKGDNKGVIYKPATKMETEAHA
Series [5] can be described thus: Stability of compound in PBS buffer measured up to 120 mins by LC-MS/MS analysis. The class given is physicochemical. The settings on record: 2 h. The procedure, abridged:
(§1)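 Analyte (1 μM final) incubated at 37 °C in PBS, 10 mM HCl (pH 2) or human plasma. Sampling at 0, 30, 60 and 120 min, each in triplicate. Samples were quenched with acetonitrile containing verapamil internal standard, centrifuged and diluted. Read-out was LC–MS/MS with positive ESI and MRM on a PFP column.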

In series [6] the target is Carbonic anhydrase 2 (Homo sapiens, UniProt P00918). The experiment in a line: Inhibition of human recombinant carbonic anhydrase 2 preincubated with enzyme for 1 hr prior to testing by phenol red-based stopped-flow CO2 hydration assay.
Series [7] deals with Carbonic anhydrase 5B, mitochondrial (Homo sapiens, UniProt Q9Y2D0). The experiment in a line: Inhibition of human recombinant carbonic anhydrase 5B preincubated with enzyme for 1 hr prior to testing by phenol red-based stopped-flow CO2 hydration assay.
Carbonic anhydrase 5B, mitochondrial, sequence (Q9Y2D0 whole entry): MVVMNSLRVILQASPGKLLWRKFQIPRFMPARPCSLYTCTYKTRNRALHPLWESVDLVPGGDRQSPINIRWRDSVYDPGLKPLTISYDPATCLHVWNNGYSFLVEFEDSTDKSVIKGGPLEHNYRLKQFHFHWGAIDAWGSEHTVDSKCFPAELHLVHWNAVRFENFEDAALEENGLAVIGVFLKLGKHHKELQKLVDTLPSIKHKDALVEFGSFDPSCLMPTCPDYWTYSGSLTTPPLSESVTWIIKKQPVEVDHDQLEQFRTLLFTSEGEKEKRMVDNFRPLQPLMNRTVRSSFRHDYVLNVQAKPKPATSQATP
The target in series [8] is Carbonic anhydrase 4 (Homo sapiens, UniProt P22748). Put plainly: Inhibition of human recombinant carbonic anhydrase 4 preincubated with enzyme for 1 hr prior to testing by phenol red-based stopped-flow CO2 hydration assay.
Carbonic anhydrase 4, sequence (P22748 whole entry): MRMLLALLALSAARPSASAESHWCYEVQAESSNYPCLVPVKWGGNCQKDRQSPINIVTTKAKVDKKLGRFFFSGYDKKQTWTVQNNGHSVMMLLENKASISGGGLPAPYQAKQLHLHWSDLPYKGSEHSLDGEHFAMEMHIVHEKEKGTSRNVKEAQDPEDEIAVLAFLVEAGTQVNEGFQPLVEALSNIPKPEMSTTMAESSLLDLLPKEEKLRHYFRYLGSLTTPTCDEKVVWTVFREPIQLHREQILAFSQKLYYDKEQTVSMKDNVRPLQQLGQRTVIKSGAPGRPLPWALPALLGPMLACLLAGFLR
Series [9] is described as follows: Stability of compound in human plasma measured up to 120 mins by LC-MS/MS analysis. The format is ADME, cell-free. To be noted: 2 h. A digest of the protocol: as §1
Series [10] is described as follows: Stability of compound in aqueous HCl solution at pH 2 measured up to 120 mins by LC-MS/MS analysis. The class given is physicochemical. The settings on record: buffer, pH 2, 2 h. A digest of the protocol: as §1
Series [11] addresses Carbonic anhydrase 9 (Homo sapiens, UniProt Q16790). The experiment in a line: Inhibition of human recombinant carbonic anhydrase 9 preincubated with enzyme for 1 hr prior to testing by phenol red-based stopped-flow CO2 hydration assay. The format is single protein.
Series [12] in a line: Solubility of compound in water. The class given is physicochemical. The settings on record: buffer.
In series [13] the test system is Mus musculus. The experiment in a line: Antinociceptive activity in CD-1 albino mouse model of oxaliplatin-induced neuropathic pain assessed as decrease in pain-related behaviour measured as licking latency at 100 mg/kg, po treated on day 15 post oxaliplatin treatment and measured after 30 mins post dose by cold plate test. The class given is functional, organism-based. The procedure, abridged:
(§2)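 Male CD-1 mice (22–25 g) given oxaliplatin 2.4 mg kg–1 i.p. in 5% glucose on days 1–2, 5–9 and 12–14 (10 injections). On day 15, compounds were suspended in 1% CMC and given once orally. Cold plate held at 4 °C; latency to first hind-paw licking recorded, 30 s cutoff. Readings taken before dosing and at 15, 30, 45 and 60 min after. 12 mice per group over two sets, observers blinded.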

Series [14] deals with Mus musculus. Put plainly: Antinociceptive activity in orally dosed CD-1 albino mouse model of oxaliplatin-induced neuropathic pain assessed as decrease in pain-related behaviour measured as licking latency treated on day 15 post oxaliplatin treatment and measured after 15 to 60 mins post dose by cold plate test. The format is functional, organism-based. A digest of the protocol: as §2

Series [15] has as its system Mus musculus. Put plainly: Antinociceptive activity in CD-1 albino mouse model of oxaliplatin-induced neuropathic pain assessed as decrease in pain-related behaviour measured as licking latency at 100 mg/kg, po treated on day 15 post oxaliplatin treatment and measured after 30 to 45 mins post dose by cold plate test. The class given is functional, organism-based. A digest of the protocol:
as §2

Series [16] is described as follows: Stability of compound in aqueous HCl solution assessed as half life at pH 2 measured up to 120 mins by LC-MS/MS analysis. The format is physicochemical. To be noted: buffer, pH 2, 2 h. The procedure, abridged:
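Analyte (1 μM final) incubated at 37 °C in 10 mM aqueous HCl (pH 2), sampled in triplicate at 0, 30, 60 and 120 min. Quenched with acetonitrile containing verapamil internal standard, then quantified by LC–MS/MS with positive-ion MRM. Half-life taken from the degradation profile.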

The test system of series [17] is Mus musculus. Put plainly: Antinociceptive activity in CD-1 albino mouse model of oxaliplatin-induced neuropathic pain assessed as decrease in pain-related behaviour measured as licking latency at 100 mg/kg, po treated on day 15 post oxaliplatin treatment and measured after 15 mins post dose by cold plate test (reference value: 18.1 +/- 0.3 sec). The class given is functional.

Active and inactive are the calls of the source.

With `NS(=O)(=O)c1ccc(OP(=O)(Oc2ccc(S(N)(=O)=O)cc2)c2ccccc2)cc1`, the Ki in [1] was 671 nM; in series [2], 284 nM; in [3] it was 7.7 nM; in series [4] it was 16.9 nM; in [6] it was 3.2 nM; in series [7], 15 nM. Besides, the Ki stood at 360 nM in series [8] and 19.7 nM in series [11]. Further, the Stability entry in series [5], in [9] and in series [10] was “Stable” each time. Moreover, in [12], the solubility result is recorded as “Insoluble”. Further, the outcome in [13] was Active.
Turning to `C#CCOP(=O)(Oc1ccc(S(N)(=O)=O)cc1)c1ccccc1` (racemic), the Ki in [1] was 415 nM; in [2] it was 82.1 nM; in [3], 12.2 nM; in series [4], 26.7 nM; in [6], 3.6 nM; in series [7] it was 38.4 nM. Further, the Ki in series [8] is 1320 nM. Besides, the Stability entry in [5], in series [9] and in series [10] was “Stable” throughout. The Activity result in [14] was “Dose-dependent effect”. The result in series [15] was Active.
Consider `NS(=O)(=O)c1ccc(OP(=O)(c2ccccc2)N2CCCC2)cc1` (racemic), for which the Ki in series [1] was 242 nM; in series [2], 78.3 nM; in series [3], 9.3 nM; in [4], 58.1 nM; in series [6], 1.7 nM; in series [7], 25.6 nM. The Ki in series [8] is 308 nM; in series [11], 28.9 nM. In addition, the Stability result in series [5] is on record as “Stable”; in [16], “Unstable”; in series [9], “Stable”.
Turning to `CC(=O)Nc1nnc(S(N)(=O)=O)s1` [ACETAZOLAMIDE], the Time in series [17] was found to be 15.8 s.
